Assay results as given in ChEMBL document CHEMBL1125255, “Romazarit: a potential disease-modifying antirheumatic drug” (J Med Chem, 1991).
Where “and” joins values, the source holds several entries; their conditions need not be identical. Equal values may be shown once. Calls of active or inactive are those of the source. The calls are words filed in the database; no cut-off is given here.

Experiments:
Rattus norvegicus [1] = assay: Radiographic change was judged in the area of the tarsus region, using an arbitrary scoring system upon termination of the test (14 days dosing of 60 mg/kg) in a model of type II collagen arthritis in the rat.; format: functional; conditions: 336 h
Outline: (§1)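 Type II collagen arthritis rats, eight per group, oral sodium salts daily from grouping (day 1). Hind limbs X-rayed post mortem. Tibia/talus and tarsus damage scored 0–3 per foot by two observers and averaged; left and right summed (max 6). Compared with arthritic controls by Mann–Whitney U test.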

Rattus norvegicus [2] = species on record: Rattus norvegicus; assay: Percent decrease in serum haptoglobin evaluated in a developing adjuvant arthritis model rats.
[3] = Partition coefficient (logP); format: physicochemical; conditions: octanol/water
Outline: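 Compound dissolved in disodium hydrogen phosphate/citric acid buffer pH 7.4 and partitioned against equal volume octan-1-ol. Buffer-phase UV absorbance read before and after partitioning near λmax. P′ from the octanol:buffer absorbance ratio.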

Rattus norvegicus [4] = assay: Radiographic change was judged in the area of the talus joint, using an arbitrary scoring system upon termination of the test (14 days dosing of 60 mg/kg) in a model of type II collagen arthritis in the rat.; format: functional; conditions: 336 h; outline: as §1
Rattus norvegicus [5] = assay: Compound was evaluated in developing adjuvant arthritis model rats for its effect on paw edema.; format: functional; set-up: concentration or dose not given beside the values
Outline: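 Female Allen and Hanbury hooded rats, five per group. Right hind paw injected sc on day 0 with heat-killed M. tuberculosis in paraffin oil (5 mg/mL). Compounds given orally as sodium salts in water. Paw volumes of both hind paws measured days 1–4, 1 h after dosing. Percent inhibition taken from area under the curve of the between-paw volume difference.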

Rattus norvegicus [6] = assay: Hepatic effect assessed by increase in catalase levels after 14 days of dosing at 60 mg/kg orally.; format: functional
Outline: (§2)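 Type II collagen arthritis rats, eight per group, given oral sodium salts daily for 14 days. At termination liver homogenized in ice-cold 0.25 M sucrose and spun 2000 rpm 10 min. Catalase followed by decline in A240 from H2O2 breakdown, expressed as first-order rate constant K. Result given as % change versus normals.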

[7] = target: Prostaglandin G/H synthase 1 (Ovis aries) (UniProt P05979); assay: Inhibition of prostaglandin synthetase in sheep seminal vesicle
Sequence of Prostaglandin G/H synthase 1 (Ovis aries) (P05979 whole entry, looked up): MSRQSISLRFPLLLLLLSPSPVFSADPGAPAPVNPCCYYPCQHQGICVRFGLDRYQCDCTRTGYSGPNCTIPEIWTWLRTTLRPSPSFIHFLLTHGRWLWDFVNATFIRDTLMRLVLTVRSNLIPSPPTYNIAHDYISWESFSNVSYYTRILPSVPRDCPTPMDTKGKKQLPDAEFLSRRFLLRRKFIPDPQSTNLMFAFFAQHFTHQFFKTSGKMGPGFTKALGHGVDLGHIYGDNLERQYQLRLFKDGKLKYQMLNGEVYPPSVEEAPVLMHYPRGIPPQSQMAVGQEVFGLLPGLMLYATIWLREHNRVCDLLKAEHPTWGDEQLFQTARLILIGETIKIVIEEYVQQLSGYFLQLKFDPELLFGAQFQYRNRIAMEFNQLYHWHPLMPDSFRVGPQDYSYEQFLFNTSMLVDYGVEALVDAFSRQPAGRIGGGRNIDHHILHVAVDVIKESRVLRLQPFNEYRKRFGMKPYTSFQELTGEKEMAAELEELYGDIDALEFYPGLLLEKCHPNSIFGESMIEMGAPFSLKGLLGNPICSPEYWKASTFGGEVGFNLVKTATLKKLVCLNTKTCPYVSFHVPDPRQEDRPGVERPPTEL

Rattus norvegicus [8] = assay: Hepatic effect assessed by increase in liver weight after 14 days of dosing at 60 mg/kg orally.; format: functional
Outline: (§3)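 Type II collagen arthritis rats, eight per group, daily oral dosing as sodium salts in water for 14 days. Liver weight recorded at termination and expressed as percentage change versus normal animals.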

Rattus norvegicus [9] = assay: Radiographic change was judged in the area of the talus joint, using an arbitrary scoring system upon termination of the test (0.5 mg/kg 1-5 days dosing,0.25 mg/kg 6-15 days dosing)in a model of type II collagen arthritis in the rat.; format: functional; outline: as §1
Rattus norvegicus [10] = assay: Plasma level in type II collagen arthritis model after 14 days of dosing at 40 mg/kg.; format: functional, organism-based; set-up: dose 40 mg/kg
Outline: (§4)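 Type II collagen arthritis rats dosed orally for 14 days. Plasma drug level measured by reverse-phase C-18 HPLC with UV detection at 282 nm.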

Rattus norvegicus [11] = assay: Hepatic effect assessed by increase in catalase levels after 14 days of dosing at 100 mg/kg orally.; format: functional; outline: as §2
[12] = […] level determined in rat type II collagen arthritis model after 14 days dosing of 20 mg/kg.; format: functional
Outline: (§5)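 Rat type II collagen arthritis, eight rats per group, daily oral dosing as sodium salts in water for 14 days. Plasma haptoglobin determined at termination and compared with normal and arthritic controls by Student's t test.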

Rattus norvegicus [13] = assay: Hepatic effect assessed by increase in catalase levels after 14 days of dosing at 40 mg/kg orally.; format: functional; outline: as §2
[14] = […] level determined in rat type II collagen arthritis model after 14 days dosing of 60 mg/kg.; format: functional; outline: as §5
Rattus norvegicus [15] = assay: Radiographic change was judged in the area of the talus joint, using an arbitrary scoring system upon termination of the test (14 days dosing of 40 mg/kg)in a model of type II collagen arthritis in the rat.; format: functional; conditions: 336 h; outline: as §1
Rattus norvegicus [16] = assay: Plasma level in type II collagen arthritis model after 14 days of dosing at 20 mg/kg.; format: functional, organism-based; set-up: dose 20 mg/kg; outline: as §4
Homo sapiens = species on record: Homo sapiens; assay: (§6) Inhibition of human PGE-2 production.; format: functional
Outline: (§7)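 Human blood mononuclear cells from healthy volunteers stimulated with 2.5 μg/mL phytohaemagglutinin and incubated 24 h with compound (sodium salt). PGE2 measured by RIA.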

Rattus norvegicus [17] = assay: Radiographic change was judged in the area of the talus joint, using an arbitrary scoring system upon termination of the test (14 days dosing of 60 mg/kg)in a model of type II collagen arthritis in the rat.; format: functional; conditions: 336 h; outline: as §1
Rattus norvegicus [18] = assay: Hepatic effect assessed by increase in liver weight after 14 days of dosing at 100 mg/kg orally.; format: functional; outline: as §3
Rattus norvegicus [19] = assay: Plasma level in type II collagen arthritis model after 14 days of dosing at 100 mg/kg.; format: functional, organism-based; set-up: dose 100 mg/kg; outline: as §4
Rattus norvegicus [20] = assay: Hepatic effect assessed by increase in liver weight after 14 days of dosing at 20 mg/kg orally.; format: functional; outline: as §3
Cyclooxygenase = target: T1, Cyclooxygenase (Rattus norvegicus, UniProt P35355+Q63921); assay: Inhibition of prostaglandin synthetase in rat renal medulla; format: functional, tissue-based
T1 sequence (P35355 whole entry): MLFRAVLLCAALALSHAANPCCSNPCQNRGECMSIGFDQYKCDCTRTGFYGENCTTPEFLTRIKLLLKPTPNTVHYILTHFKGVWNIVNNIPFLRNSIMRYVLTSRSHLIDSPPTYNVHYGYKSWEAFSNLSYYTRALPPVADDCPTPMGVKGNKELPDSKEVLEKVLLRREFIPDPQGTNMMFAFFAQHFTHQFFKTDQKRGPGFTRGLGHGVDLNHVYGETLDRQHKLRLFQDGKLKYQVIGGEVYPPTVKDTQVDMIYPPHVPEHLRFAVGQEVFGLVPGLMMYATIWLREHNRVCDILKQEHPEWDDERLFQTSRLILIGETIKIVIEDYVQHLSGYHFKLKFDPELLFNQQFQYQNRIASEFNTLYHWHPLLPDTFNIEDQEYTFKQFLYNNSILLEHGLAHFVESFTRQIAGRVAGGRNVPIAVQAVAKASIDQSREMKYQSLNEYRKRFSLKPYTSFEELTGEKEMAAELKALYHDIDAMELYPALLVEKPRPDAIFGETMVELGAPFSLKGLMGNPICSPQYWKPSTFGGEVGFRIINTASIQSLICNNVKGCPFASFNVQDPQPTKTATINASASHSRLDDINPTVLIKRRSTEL
T1 sequence (Q63921 whole entry): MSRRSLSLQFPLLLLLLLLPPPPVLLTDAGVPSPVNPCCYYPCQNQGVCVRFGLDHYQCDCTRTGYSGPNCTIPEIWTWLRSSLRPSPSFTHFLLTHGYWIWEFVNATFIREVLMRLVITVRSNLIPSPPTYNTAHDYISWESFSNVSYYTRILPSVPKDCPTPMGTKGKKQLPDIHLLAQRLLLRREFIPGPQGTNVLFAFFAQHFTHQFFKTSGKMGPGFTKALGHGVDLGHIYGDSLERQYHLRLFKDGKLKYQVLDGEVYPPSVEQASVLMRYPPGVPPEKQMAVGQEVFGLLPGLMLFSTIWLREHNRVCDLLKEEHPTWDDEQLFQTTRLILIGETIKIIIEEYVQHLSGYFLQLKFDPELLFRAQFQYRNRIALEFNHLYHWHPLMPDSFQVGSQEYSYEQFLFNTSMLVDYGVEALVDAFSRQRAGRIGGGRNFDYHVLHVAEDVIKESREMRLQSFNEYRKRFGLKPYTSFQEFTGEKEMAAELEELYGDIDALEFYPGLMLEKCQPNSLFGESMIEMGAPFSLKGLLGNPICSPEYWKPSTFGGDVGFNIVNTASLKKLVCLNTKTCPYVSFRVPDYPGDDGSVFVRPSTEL
Outline: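 Same cyclooxygenase protocol run on rat renal medulla homogenate: 5 min 30 °C preincubation with glutathione 1 mM and adrenaline 625 μM. Prostaglandin/thromboxane area compared with the no-drug control.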

[21] = […] level determined in rat type II collagen arthritis model after 14 days dosing of 100 mg/kg.; format: functional; outline: as §5
[22] = […] level determined in rat type II collagen arthritis model after 14 days dosing of 40 mg/kg.; format: functional; outline: as §5
Rattus norvegicus [23] = assay: Radiographic change was judged in the area of the talus joint, using an arbitrary scoring system upon termination of the test (14 days dosing of 100 mg/kg)in a model of type II collagen arthritis in the rat.; format: functional; conditions: 336 h; outline: as §1
Rattus norvegicus [24] = assay: Radiographic change was judged in the area of the tarsus region, using an arbitrary scoring system upon termination of the test (14 days dosing of 20 mg/kg)in a model of type II collagen arthritis in the rat.; format: functional; conditions: 336 h; outline: as §1
Rattus norvegicus [25] = assay: Radiographic change was judged in the area of the tarsus region, using an arbitrary scoring system upon termination of the test (14 days dosing of 60 mg/kg)in a model of type II collagen arthritis in the rat.; format: functional; conditions: 336 h; outline: as §1
[26] = target: Prostaglandin G/H synthase 1 (Ovis aries) (UniProt P05979); assay: Inhibition of prostaglandin synthetase in sheep seminal vesicle; remark: listed apart in the source
Rattus norvegicus [27] = assay: Radiographic change was judged in the area of the talus joint, using an arbitrary scoring system upon termination of the test (14 days dosing of 20 mg/kg)in a model of type II collagen arthritis in the rat.; format: functional; conditions: 336 h; outline: as §1
Rattus norvegicus [28] = assay: Plasma level in type II collagen arthritis model after 14 days of dosing at 60 mg/kg.; format: functional, organism-based; set-up: dose 60 mg/kg; outline: as §4
Rattus norvegicus [29] = assay: Hepatic effect assessed by increase in liver weight after 14 days of dosing at 40 mg/kg orally.; format: functional; outline: as §3
Rattus norvegicus [30] = assay: Hepatic effect assessed by increase in catalase levels after 14 days of dosing at 20 mg/kg orally.; format: functional; outline: as §2
Rattus norvegicus [31] = assay: Radiographic change was judged in the area of the tarsus region, using an arbitrary scoring system upon termination of the test (14 days dosing of 40 mg/kg)in a model of type II collagen arthritis in the rat.; format: functional; conditions: 336 h; outline: as §1
Rattus norvegicus [32] = assay: Radiographic change was judged in the area of the tarsus region, using an arbitrary scoring system upon termination of the test (14 days dosing of 100 mg/kg)in a model of type II collagen arthritis in the rat.; format: functional; conditions: 336 h; outline: as §1
Rattus norvegicus [33] = species on record: Rattus norvegicus; assay: Percent decrease in serum haptoglobin evaluated in a developing adjuvant arthritis model rats; No significant effect
[34] = Inhibition of prostaglandin synthetase in sheep seminal vesicle; set-up: species or system Ovis aries
Outline: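 Sheep seminal vesicle enzyme (2.5 mg/mL) preincubated 5 min at 30 °C with or without compound (sodium salt, aqueous) plus glutathione 1 mM and adrenaline 625 μM. Integrated prostaglandin/thromboxane peak area compared with the no-drug control.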

Rattus norvegicus [35] = assay: Radiographic change was judged in the area of the tarsus region, using an arbitrary scoring system upon termination of the test (14 days dosing of 1 mg/kg) in a model of type II collagen arthritis in the rat.; format: functional; conditions: 336 h; outline: as §1
Rattus norvegicus [36] = assay: Radiographic change was judged in the area of the talus joint, using an arbitrary scoring system upon termination of the test (14 days dosing of 1 mg/kg) in a model of type II collagen arthritis in the rat.; format: functional; conditions: 336 h; outline: as §1
Mononuclear cell line = assay: as §6; format: functional, cell-based; outline: as §7

CC(C)(OCc1ccc(-c2ccc(Cl)cc2)cc1)C(=O)O [CLOBUZARIT]
inhibition in vivo at 60 mg/kg (Rattus norvegicus [1]): 41% | Decrease (Rattus norvegicus [2]): 31% | logP [3]: 1.52 | inhibition in vivo at 60 mg/kg (Rattus norvegicus [4]): 64% | Inhibition (Rattus norvegicus [5]): 48% | Change (Rattus norvegicus [6]): 164% | IC50 [7]: 950 µM | Change (Rattus norvegicus [8]): 19%

C[C@@H]1C[C@H]2[C@@H]3CCC4=CC(=O)C=C[C@]4(C)[C@@]3(F)[C@@H](O)C[C@]2(C)[C@@]1(O)C(=O)CO [DEXAMETHASONE]
Inhibition (Rattus norvegicus [9]): 95% and 98%

Cc1nc(-c2ccc(Cl)cc2)oc1COC(C)(C)C(=O)O [ROMAZARIT]
Plasma level (Rattus norvegicus [10]): 102 µg/mL | Change (Rattus norvegicus [11]): 19% | Haptoglobin [12]: 0.31 g/L | Change (Rattus norvegicus [13]): -34% | Haptoglobin [14]: 0.32 g/L | inhibition in vivo at 40 mg/kg (Rattus norvegicus [15]): 40% | Decrease (Rattus norvegicus [2]): 26% | Plasma level (Rattus norvegicus [16]): 64 µg/mL | IC50 (Homo sapiens): > 400 µM | inhibition in vivo at 60 mg/kg (Rattus norvegicus [17]): 63% | logP [3]: 0.34 | Change (Rattus norvegicus [18]): 13% | Plasma level (Rattus norvegicus [19]): 267 µg/mL | Change (Rattus norvegicus [20]): -5% | Inhibition (Rattus norvegicus [5]): 73% | IC50 (Cyclooxygenase): > 300 µM | Change (Rattus norvegicus [6]): -7% | Haptoglobin [21]: 0.34 g/L | Haptoglobin [22]: 0.43 g/L | inhibition in vivo at 100 mg/kg (Rattus norvegicus [23]): 82% | inhibition in vivo at 20 mg/kg (Rattus norvegicus [24]): 7% | inhibition in vivo at 60 mg/kg (Rattus norvegicus [25]): 46% | IC50 [26]: 6500 µM | inhibition in vivo at 20 mg/kg (Rattus norvegicus [27]): 33% | Plasma level (Rattus norvegicus [28]): 172 µg/mL | Change (Rattus norvegicus [29]): -3% | Change (Rattus norvegicus [30]): -51% | Change (Rattus norvegicus [8]): 4% | inhibition in vivo at 40 mg/kg (Rattus norvegicus [31]): 35% | inhibition in vivo at 100 mg/kg (Rattus norvegicus [32]): 56%

COc1ccc2c(c1)c(CC(=O)O)c(C)n2C(=O)c1ccc(Cl)cc1 [INDOMETHACIN]
Decrease (Rattus norvegicus [33]): inactive | IC50 [34]: 1.2 µM | Inhibition (Rattus norvegicus [5]): 84% | inhibition in vivo at 1 mg/kg (Rattus norvegicus [35]): 45% | inhibition in vivo at 1 mg/kg (Rattus norvegicus [36]): 48% | IC50 (Mononuclear cell line): 0.3 µM
